Data set [1] in a line: folding enthalpy; higher = less favourable; fluorescence melt of hairpins on a sequencing array, two-state fit. The conditions noted are these: sodium 0.088 M. A digest of the protocol:
(§1)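 With Cy3 and quencher oligos annealed, library hairpins on a sequenced MiSeq flow cell were imaged for Cy3 fluorescence in 50 mM Na-HEPES pH 8.0, 25 mM NaCl, in 2.5 °C steps up to 60 °C. Melting temperature and folding enthalpy were derived from bootstrapped two-state fits of signals normalised to pre-quench Cy3 and to control constructs. Four replicates were combined by inverse variance, with fitted temperatures raised by 9.35 °C to match UV melts.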

Data set [2] in a line: melting temperature; fluorescence melt of hairpins on a sequencing array, two-state fit, raised by 9.35 °C to match UV melts. Particulars: sodium 0.088 M. Put shortly:
as §1

Consider GGCTGCCCGAAAGGGGCC (((..(((....)))))), for which the folding enthalpy in data set [1] is -13.7 kcal/mol. Besides, the Tm in data set [2] was found to be 47.6 °C.

As for GGCTGCGAAAGCAAAGCC ((((((....)))..))), the folding enthalpy in data set [1] was -24.7 kcal/mol. Besides, in data set [2], the Tm turned out to be 61.3 °C.

On to GGCTGCGAAAGCAACGCC ((((((....)))..))), for which the folding enthalpy in data set [1] is -22.1 kcal/mol. The Tm in data set [2] worked out at 56.6 °C.

Take GGCTGCGAAAGCAGAGCC ((((((....)))..))): the folding enthalpy in data set [1] is -16.3 kcal/mol. Moreover, in data set [2], the Tm was found to be 60.1 °C.

On to GGCTGCGAAAGCAGTGCC ((((((....)))..))), for which the folding enthalpy in data set [1] is -12.1 kcal/mol. The Tm in data set [2] is 51.7 °C.

For GGCTGCGGAAACGCAGTC (.(((((....))))).), the folding enthalpy in data set [1] is -22.4 kcal/mol. Also, the Tm in data set [2] is 66.1 °C.

GGCTGGCCGAAAGGCGCC (((..(((....)))))): in data set [1], the folding enthalpy was -16.4 kcal/mol. The Tm in data set [2] amounted to 61 °C.

Regarding GGCTGTCGAAAGACGCC (((.(((....)))))), the folding enthalpy in data set [1] is -31.2 kcal/mol. Further, the Tm in data set [2] stood at 61.1 °C.

Consider GGCTGTGGAAACACAACC ((.((((....)))).)), for which the folding enthalpy in data set [1] was -31.5 kcal/mol. The Tm in data set [2] amounted to 44.4 °C.

In the case of GGCTGTGGAAACGCAGCC (((((.(....).))))), the folding enthalpy in data set [1] was -48.6 kcal/mol. The Tm in data set [2] was determined as 63.4 °C.

With GGCTGTGGAAACGCAGTC (.(((.(....).))).), in data set [1], the folding enthalpy was -23.4 kcal/mol. Moreover, the Tm in data set [2] was 42.4 °C.

Turning to GGCTGTTCGAAAGAAGCC (((..(((....)))))), the folding enthalpy in data set [1] was -20.9 kcal/mol. Moreover, the Tm in data set [2] amounted to 38.2 °C.

In the case of GGCTTACGAAAGTACGCC (((.(((....))).))), the folding enthalpy in data set [1] is -48 kcal/mol. In addition, in data set [2], the Tm turned out to be 52.9 °C.

Consider GGCTTAGCGAAAGCTGCC (((..(((....)))))), for which the folding enthalpy in data set [1] is -23 kcal/mol. The Tm in data set [2] is 52.5 °C.

Regarding GGCTTAGGAAACCAAGCC (((((.(....).))))), the folding enthalpy in data set [1] was -31.4 kcal/mol. Further, the Tm in data set [2] is 47.4 °C.

For the sequence GGCTTATCGAAAGATGCC (((..(((....)))))), the folding enthalpy in data set [1] is -24.1 kcal/mol. In data set [2], the Tm was 39.8 °C.

As for GGCTTCACGAAAGTGGCC (((..(((....)))))), the folding enthalpy in data set [1] is -19.6 kcal/mol. Besides, the Tm in data set [2] came out at 45.2 °C.

In the case of GGCTTCGAAAGAAAGCC ((((((....))).))), the folding enthalpy in data set [1] is -38.1 kcal/mol. Besides, the Tm in data set [2] worked out at 55 °C.

Turning to GGCTTCGAAAGAAAGGCC ((((((....)))..))), the folding enthalpy in data set [1] is -26 kcal/mol. Besides, in data set [2], the Tm amounted to 43.4 °C.

In the case of GGCTTCGAAAGAACTGCC ((((((....)))..))), the folding enthalpy in data set [1] was -21.5 kcal/mol. Further, the Tm in data set [2] amounted to 36.7 °C.

On to GGCTTCGAAAGAATGCC ((((((....))).))), for which the folding enthalpy in data set [1] is -27.9 kcal/mol. In addition, the Tm in data set [2] came out at 50.7 °C.

GGCTTCGAAAGAATTGCC ((((((....)))..))): the folding enthalpy in data set [1] was -23.3 kcal/mol. The Tm in data set [2] amounted to 35.4 °C.

Turning to GGCTTGGGAAACCGAGCC ((((.((....)).)))), in data set [1], the folding enthalpy was -54.1 kcal/mol. Also, the Tm in data set [2] turned out to be 58.5 °C.

Take GGCTTGGGAAACTAAGCC (((((.(....).))))): the folding enthalpy in data set [1] was -45.5 kcal/mol. For the same sequence, the Tm in data set [2] was 52.2 °C.

In the case of GGCTTGGGAAACTGAGCC ((((..(....)..)))), the folding enthalpy in data set [1] is -32.9 kcal/mol. Moreover, the Tm in data set [2] was 45.7 °C.

Turning to GGCTTTCCGAAAGGAGCC (((..(((....)))))), the folding enthalpy in data set [1] is -24.5 kcal/mol. Also, the Tm in data set [2] amounted to 45.2 °C.

Regarding GGCTTTCGAAAGAAGCC (((.(((....)))))), the folding enthalpy in data set [1] was -41.6 kcal/mol. Moreover, the Tm in data set [2] worked out at 52.8 °C.

Regarding GGCTTTGAAAAAAGCC ((((((....)))))), the folding enthalpy in data set [1] was -38.5 kcal/mol. The Tm in data set [2] amounted to 57.6 °C.

For the sequence GGGAAACCGAAAGGTCCC (((..(((....)))))), the folding enthalpy in data set [1] is -19.7 kcal/mol. Besides, the Tm in data set [2] was found to be 46.6 °C.

For GGGAAACGAAAGTTACCC (((.(((....))).))), the folding enthalpy in data set [1] was -29.5 kcal/mol. In data set [2], the Tm was determined as 50.7 °C.

In the case of GGGAAACGAAAGTTGCCC (((.(((....))).))), the folding enthalpy in data set [1] was -43.9 kcal/mol. The Tm in data set [2] was 56.6 °C.

In the case of GGGAAAGAAATTTCCC ((((((....)))))), the folding enthalpy in data set [1] is -27.4 kcal/mol. Also, the Tm in data set [2] stood at 48.7 °C.

As for GGGAAAGGAAACCTTCCC (((((.(....).))))), the folding enthalpy in data set [1] is -28.2 kcal/mol. Further, in data set [2], the Tm was found to be 39.2 °C.

Regarding GGGAAATCGAAAGATCCC (((..(((....)))))), the folding enthalpy in data set [1] was -21.6 kcal/mol. The Tm in data set [2] came to 36 °C.

In the case of GGGAACCGAAAGGTCCC (((.(((....)))))), the folding enthalpy in data set [1] was -20.9 kcal/mol. Further, the Tm in data set [2] was 57.3 °C.

On to GGGAACGAAAGTTTCCC ((((((....))).))), for which, in data set [1], the folding enthalpy was -31.5 kcal/mol. In data set [2], the Tm is 52.9 °C.

For the sequence GGGAACGAAAGTTTCCCC ((((((....)))..))), the folding enthalpy in data set [1] was -19.9 kcal/mol. The Tm in data set [2] worked out at 53.5 °C.

Values taken from the array DNA melting data of Ke et al. (doi:10.1101/2024.01.08.574731).
